Assay outcomes as filed in PubChem.
AP complement: orthogonal test for alternative complement pathway inhibitors | Human serum alternative complement pathway, LPS-coated ELISA, C3 deposition; tested in compound mixtures | inhibition, % at 5 µM | hit rate 0.08% among 62,000 | AID 1235;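 active means inhibition above 30% in each of the two pooled mixtures holding the compound, so the lower value exceeds 30%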;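 further: 0% = serum in Mg-EGTA without compound and 100% = EDTA serum blank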
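Test system: human serum complement alternative pathway, C3 deposition onto LPS / Medium: Mg2+-EGTA GVB++ buffer containing human serum at 1:15 dilution / Probe or stimulus: Plate-bound LPS / Times: 1 h at 37 °C / Signal: ELISA with HRP anti-human C3 antibody, TMB substrate, absorbance 450 nm / Measure: percent inhibition / Repeats: two pool placements per compound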
MMP13 inh: blocks human MMP13 activity; P45452; MMP-13 fTHP FRET cleavage, Mca fluorescence; inhibition, % at 4 µM; hit rate 0.07% among 65,000;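 active means inhibition above the mean of compound-free control plate wells plus 3 SD, cut at about 14% in these data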;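 further: 0% = DMSO wells and 100% = wells with reference MMP-13 inhibitor after basal subtraction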
D1 mod: allosterically modulates the human D1 dopamine receptor; HEK293 D1, CRE-luciferase, dopamine EC30 potentiation; actives deviate in either direction; P21728; hit rate 5.9% among 58,000; B-score at 10 µM;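 active means luminescence count or its row- and column-corrected plate score outside the 99.7% band of the plate's sample wells, on either side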
Calb biofilm kill: kills Candida albicans biofilms | C. albicans biofilm + clotrimazole, Alamar Blue | inhibition, % at 6 µM | hit rate 0.14% among 85,000 | AID 834;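 active means inhibition above 20%; inactive means inhibition below 20%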;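 further: preformed 24 hr biofilms exposed to compound for 48 hr; 0% = biofilm without compound and 100% = blank killed by clotrimazole plus chlorhexidine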
DAT uptake mod: human DAT dopamine uptake with cocaine, either direction | Q01959 | LLC-PK1 hDAT cells, [14C]-dopamine uptake with cocaine IC80; actives deviate in either direction | hit rate 1.3% among 110,000 | B-score at 10 µM | AID 449768;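 active means Z score or B-score, a plate-position-corrected score, falls beyond the plate's 99.7% confidence bounds, in either direction; inactive means both scores lie inside the 99.7% bounds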;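 further: scored against the spread of the other compound wells on the same plate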
Target sequence (Q01959 whole entry, looked up): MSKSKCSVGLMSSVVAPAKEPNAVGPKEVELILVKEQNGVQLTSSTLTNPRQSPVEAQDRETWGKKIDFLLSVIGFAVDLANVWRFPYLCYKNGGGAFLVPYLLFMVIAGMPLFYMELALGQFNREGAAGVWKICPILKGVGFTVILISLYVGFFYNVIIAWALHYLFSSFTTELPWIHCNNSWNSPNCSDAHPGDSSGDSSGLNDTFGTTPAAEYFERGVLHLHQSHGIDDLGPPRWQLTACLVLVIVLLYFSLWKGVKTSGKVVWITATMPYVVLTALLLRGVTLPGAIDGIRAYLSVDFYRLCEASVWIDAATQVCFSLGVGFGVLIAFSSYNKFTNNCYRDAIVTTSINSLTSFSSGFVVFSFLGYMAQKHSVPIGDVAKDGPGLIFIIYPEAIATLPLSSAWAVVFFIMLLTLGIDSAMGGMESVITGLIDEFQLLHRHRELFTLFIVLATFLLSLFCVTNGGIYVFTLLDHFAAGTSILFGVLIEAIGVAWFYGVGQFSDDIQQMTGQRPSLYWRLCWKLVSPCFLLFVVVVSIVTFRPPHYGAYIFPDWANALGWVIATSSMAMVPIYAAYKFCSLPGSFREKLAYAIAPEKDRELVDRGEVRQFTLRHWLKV
An asterisk follows results filed as active; nt = no result given. This excerpt belongs to a sample that is enriched for hits.

SMILES	AP complement	MMP13 inh	D1 mod	Calb biofilm kill	DAT uptake mod
CCOC(=O)c1c(-c2ccco2)csc1N	-5	-4	0.13	7	2.1*
COc1cc(F)c(C(=O)NC(C)(C)CO)cc1OC	nt	nt	nt	nt	-0.81
CCOC(=O)C1CCN(c2c(NCc3ccc(C(=O)NC(C)CC)cc3)c(=O)c2=O)CC1 (stereo unspecified)	7	-1	-3.2*	3	0.16
COc1ccc(-n2c(C)cc(C(=O)Cn3c(NCCO)nc4ccccc43)c2C)cc1	13	0	-0.39	5	2.1*
CCC(C)C(NC(=O)C1CCC(C)CC1)C(=O)Nc1cc(OC)ccc1OC (stereo unspecified)	nt	nt	nt	nt	-1.5
Cc1ccc(Cn2nnc3c(=O)n(Cc4cccc(C)c4)cnc32)cc1	nt	14*	0.92	6	2.5
Cn1cccc1Cc1nnc(SCC(=O)Nc2ccc(Cl)cc2)n1-c1ccc(F)cc1	12	-1	-0.64	8	2.8*
Cn1c(SCC(=O)O)nc2ccccc2c1=O	-5	3	-0.024	8	1.2
Cc1cc(C)n(-c2ccc(C(=O)N3CCc4ccccc43)cc2)n1	2	3	0.38	6	0.19
CC(C)(C)CN1C(N)=NC[C@@H]1Cc1ccc(O)cc1	nt	nt	nt	nt	-3.8*
CC(C)N1CC(O)=C(c2nc3ccccc3c(=O)[nH]2)C1=N	nt	nt	nt	1	1.3*
O=C(CSc1cn(CCNC(=O)c2cccs2)c2ccccc12)NC1CCCCC1	nt	nt	nt	6	2.3
CCC1CCCCN1Cc1ccc(OC)c(C)c1C (stereo unspecified)	nt	nt	nt	0	-0.015
CC(C)CC(=O)Nc1ccc(-c2cn3ccsc3n2)cc1	-2	2	-4.5*	2	0.21
COC(=O)CNc1c(-c2ccccn2)nc2ccc(Br)cn12	0	-2	-1.7	nt	-7.2*
O=C(CSc1nc2ccccc2s1)N1c2ccccc2Sc2ccccc21	nt	nt	nt	nt	0.76
COc1ccc(N2C(=O)C3CCCN3C2c2ccc(C)o2)cc1 (stereo unspecified)	nt	nt	nt	nt	0.14
CC(C)c1ccc2oc(-c3cc(N)ccc3O)nc2c1	23	1	-3.9*	8	-0.33
COCC(=O)Nc1nc2ccc(C)cc2s1	5	0	-5*	6	1.2
CCCCn1c(CN2CCN(c3ccc(F)cc3)CC2)nc2c1c(=O)n(C)c(=O)n2C	7	4	-2.6*	0	0.24
C#CCNC(=O)C1=C[C@@H](C2CCCCC2)[C@H](CCCO)[C@@H](OCC)O1	nt	nt	nt	nt	0.16
COc1ccccc1NC(=O)CN1CCN(CC(=O)Nc2ccc3c(c2)OCCO3)CC1	-2	1	0.059	nt	3.1*
c1csc(C(c2nnnn2C2CCCC2)N2CCCC3(CCCCC3)C2)c1 (stereo unspecified)	nt	nt	nt	5	-0.53
CCC(=O)N1CCC2(CC1)Oc1ccc(Cl)cc1C(=O)C21CC(c2ccc(Cl)cc2)=NO1 (stereo unspecified)	nt	nt	nt	nt	-0.017
Cc1nn2cc(-c3ccc(-c4ccccc4)cc3)nc2s1	16	5	-4*	4	0.98
SMILES	AP complement	MMP13 inh	D1 mod	Calb biofilm kill	DAT uptake mod
Cc1cc(C(=O)CSc2nc3ccccc3o2)c(C)n1CC1CCCO1 (stereo unspecified)	nt	nt	nt	6	-0.31
O=C(O)[C@H]1CCCC[C@H]1C(=O)NCCc1ccccc1	nt	nt	nt	1	1.1
COc1ccc(N2CCN(C(=O)NC34CC5CC(CC(C5)C3)C4)CC2)cc1	nt	nt	nt	4	-7.6*
O=C(Nc1ccccn1)c1cc2ccccc2o1	nt	nt	nt	4	-1.2
COc1cc2[nH]c3c(N4CCN(c5ccccn5)CC4)ncnc3c2cc1OC	7	-78	-4.8*	-1	0.4
CC(C)=CC(=O)Nc1ccccc1C(N)=O	8	-1	0.54	12	-1.1
O=C(NCc1ccccc1)C1=C[C@@H](C2CCCCC2)C[C@@H](OCCCCO)O1	nt	nt	nt	nt	0.98
CC(=O)CSc1nnc(-c2ccc(S(=O)(=O)N3CCC(C)CC3)cc2)o1	nt	nt	nt	7	-0.81
CCOC(=O)c1cnc(SC2CCc3ccccc3C2=O)nc1N (stereo unspecified)	15	2	-0.0011	7	2.7*
CC(=O)c1sc(NC(=O)c2ccccc2F)nc1C	17	-3	-5.1*	4	0.16
O=C(CSCc1n[nH]c(=O)[nH]1)NCCOc1cccc(Oc2ccccc2)c1	5	15*	-1.6	1	0.83
CCOC(=O)C1=C(C)N(CCCC(=O)O)C(=O)NC1c1ccccc1OC(=O)c1cccs1 (stereo unspecified)	nt	nt	nt	nt	-0.39
COC(=O)c1c(N)n(-c2cc(OC)cc(OC)c2)c2nc3ccccc3nc12	19	-129	3.3*	3	nt
Cc1ccc(-c2nn(-c3ccccc3)cc2C(=O)N2CCOCC2)cc1	5	4	-4*	9	0.58
CC(=O)N1CCc2cc(S(=O)(=O)NC(CC(C)C)C(=O)Nc3cc(C)ccn3)ccc21 (stereo unspecified)	-10	-3	-4*	0	-0.73
CC1(C)CC(=O)C2=C(C1)N(c1ccc(F)cc1)C(=O)CC2c1ccsc1 (stereo unspecified)	nt	nt	nt	10	1.4
Cc1nc(-c2ccc(Cl)cc2)sc1C1(C)CC(c2cccc([N+](=O)[O-])c2)=NO1 (stereo unspecified)	nt	nt	nt	nt	1.1
CCOC(=O)c1c(C)[nH]c(C(=O)CN2CCOCC2)c1C	5	0	nt	7	-1.5
C[C@H]1[C@@H](OC(=O)CCC(=O)O)O[C@@H]2OC3(C)CC[C@H]4[C@H](C)CC[C@@H]1[C@@]24OO3	nt	nt	nt	nt	0.58
Cc1ccc(S(=O)(=O)Nc2nc3ccccc3s2)cc1	nt	nt	nt	4	0.0056
O=C1CCSc2ccc(Cl)cc2N1Cc1cccc(Cl)c1	nt	nt	nt	nt	1.3
CN(c1ccc(C(=O)N2CCN(Cc3ccc4c(c3)OCO4)CC2)cc1)S(=O)(=O)c1ccccc1	nt	nt	nt	1	3.5*
CC(=O)c1c(O)c(C)c(-c2ccccc2)n(-c2ccccc2)c1=O	nt	nt	nt	nt	-0.0085
Cc1nc2sc3c(c2c(=O)o1)CCCC3	1	3	-0.15	7	-1.2
CCc1c(C)nc2cc(-c3cc(OC)cc(OC)c3)nn2c1N1CCCC1	8	-3	0.71	7	1.7
SMILES	AP complement	MMP13 inh	D1 mod	Calb biofilm kill	DAT uptake mod
CC1=C(C(=O)OCC2CCCO2)C(c2ccc(C)o2)C2=C(CC(c3ccc(F)cc3)CC2=O)N1 (stereo unspecified)	15	2	-3.1*	4	2.1
CCOC(=O)C1=C(N)n2c(s/c(=C\c3cccnc3)c2=O)=C(C(=O)OCC)C1c1cccnc1 (stereo unspecified)	-10	1	1.1	-3	nt
CC1=CC(C)(C)N(S(=O)(=O)c2ccc(C)cc2)c2cc(C)ccc21	nt	nt	nt	-1	-2*
CC(=O)n1cc([C@H]2C=C(C(=O)N3CCN(Cc4ccc5c(c4)OCO5)CC3)O[C@@H](OCCCCO)C2)c2ccccc21	nt	nt	nt	nt	2.5*
O=c1[nH]c(Nc2nc3ccccc3o2)nc2c1CCCC2	-4	1	-6.4*	7	0.6
Cc1cc(NC(=O)CSc2nc3c(c(=O)n2Cc2ccccc2)SC(C)C3)no1 (stereo unspecified)	-3	-1	5.5*	nt	0.096
COc1ccc(CCNC(=O)CSc2nc3c(c(=O)n(C)c(=O)n3C)n2C)cc1OC	nt	nt	nt	10	-0.77
Cc1ccc(C(=O)Nc2c3c(nn2C(C)(C)C)CS(=O)(=O)C3)cc1C	0	5	-2.9*	-6	-0.22
